This note sets out measurements from ChEMBL document CHEMBL1275282, “Synthesis, characterization, oxidative degradation, antibacterial activity and acetylcholinesterase/butyrylcholinesterase inhibitory effects of some new phosphorus(V) hydrazides” (Eur J Med Chem, 2010).

Compound in data set [1]: O=C(NP(=O)(NN1CCCCC1)NN1CCCCC1)c1ccccc1
Briefly: (§1) Inhibition of human AChE by double reciprocal Lineweaver-Burke plot assay. The method in brief:
(§2)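 Kinetics used the same Ellman read-out, with substrate varied: acetylthiocholine for AChE, butyrylthiocholine for BChE. Rates were taken as OD min-1 with and without inhibitor. Km and Vmax were derived from double-reciprocal Lineweaver-Burk plots of 1/V against 1/[S].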

Compound in data set [2]: O=C(NP(=O)(NN1CCOCC1)NN1CCOCC1)c1ccccc1
The data set is described as §1. The gist of the method: as §2

Compound in data set [3]: O=P(NN1CCOCC1)(NN1CCOCC1)Oc1ccccc1
The description is as §1. The method in brief: as §2

Compound in data set [4]: O=P(O)(NN1CCCCC1)Oc1ccccc1
The description is as §1. The gist of the method: as §2

Compound in data set [5]: O=C(NP(=O)(NN1CCCCC1)NN1CCCCC1)c1ccccc1
Briefly: (§3) Inhibition of human BChE by double reciprocal Lineweaver-Burke plot assay. The gist of the method:
as §2

Compound in data set [6]: O=C(NP(=O)(NN1CCOCC1)NN1CCOCC1)c1ccccc1
The description is as §3. The method in brief:
as §2

Compound in data set [7]: O=P(NN1CCOCC1)(NN1CCOCC1)Oc1ccccc1
Described as §3. The gist of the method:
as §2

Compound in data set [8]: O=P(NN1CCOCC1)(NN1CCOCC1)c1ccccc1
The data set is described as §3. The method in brief: as §2

Compound in data set [9]: O=P(O)(NN1CCCCC1)Oc1ccccc1
The data set is described as §3. The gist of the method: as §2

B1: Acetylcholinesterase (Homo sapiens), P22303 (protein)
chain: MRPPQCLLHTPSLASPLLLLLLWLLGGGVGAEGREDAELLVTVRGGRLRGIRLKTPGGPVSAFLGIPFAEPPMGPRRFLPPEPKQPWSGVVDATTFQSVCYQYVDTLYPGFEGTEMWNPNRELSEDCLYLNVWTPYPRPTSPTPVLVWIYGGGFYSGASSLDVYDGRFLVQAERTVLVSMNYRVGAFGFLALPGSREAPGNVGLLDQRLALQWVQENVAAFGGDPTSVTLFGESAGAASVGMHLLSPPSRGLFHRAVLQSGAPNGPWATVGMGEARRRATQLAHLVGCPPGGTGGNDTELVACLRTRPAQVLVNHEWHVLPQESVFRFSFVPVVDGDFLSDTPEALINAGDFHGLQVLVGVVKDEGSYFLVYGAPGFSKDNESLISRAEFLAGVRVGVPQVSDLAAEAVVLHYTDWLHPEDPARLREALSDVVGDHNVVCPVAQLAGRLAAQGARVYAYVFEHRASTLSWPLWMGVPHGYEIEFIFGIPLDPSRNYTAEEKIFAQRLMRYWANFARTGDPNEPRDPKAPQWPPYTAGAQQYVSLDLRPLEVRRGLRAQACAFWNRFLPKLLSATDTLDEAERQWKAEFHRWSSYMVHWKNQFDHYSKQDRCSDL
On to B1, for which the Km in [1] was determined as 45 µM; in data set [2], 49 µM; in data set [3] it was 47 µM; in [4] it was 51 µM. The Vmax in data set [1] was found to be 40 mM/min; in data set [2], 55.5 mM/min; in data set [3] it was 37 mM/min; in data set [4], 11.1 mM/min.

B2: Cholinesterase (Homo sapiens), P06276 (protein)
chain: MHSKVTIICIRFLFWFLLLCMLIGKSHTEDDIIIATKNGKVRGMNLTVFGGTVTAFLGIPYAQPPLGRLRFKKPQSLTKWSDIWNATKYANSCCQNIDQSFPGFHGSEMWNPNTDLSEDCLYLNVWIPAPKPKNATVLIWIYGGGFQTGTSSLHVYDGKFLARVERVIVVSMNYRVGALGFLALPGNPEAPGNMGLFDQQLALQWVQKNIAAFGGNPKSVTLFGESAGAASVSLHLLSPGSHSLFTRAILQSGSFNAPWAVTSLYEARNRTLNLAKLTGCSRENETEIIKCLRNKDPQEILLNEAFVVPYGTPLSVNFGPTVDGDFLTDMPDILLELGQFKKTQILVGVNKDEGTAFLVYGAPGFSKDNNSIITRKEFQEGLKIFFPGVSEFGKESILFHYTDWVDDQRPENYREALGDVVGDYNFICPALEFTKKFSEWGNNAFFYYFEHRSSKLPWPEWMGVMHGYEIEFVFGLPLERRDNYTKAEEILSRSIVKRWANFAKYGNPNETQNNSTSWPVFKSTEQKYLTLNTESTRIMTKLRAQQCRFWTSFFPKVLEMTGNIDEAEWEWKAGFHRWNNYMMDWKNQFNDYTSKKESCVGL
For B2, the Michaelis constant (Km) was determined as 75 µM in data set [5]; 50 µM in [6]; 85 µM in data set [7]; 67 µM in [8]; 67 µM in [9]. For the same protein, the Vmax amounted to 55.6 mM/min in data set [5]; 23.5 mM/min in [6]; 66.4 mM/min in data set [7]; 71.4 mM/min in data set [8]; 27.8 mM/min in [9].

The Km is the substrate concentration at which the rate is half of its maximum. By Vmax is commonly meant the top rate of the reaction or transport when substrate is in excess.
